Experimental data published in publication PMC6993754 (Pharmacology Research & Perspectives, 2020).

B1: recombinant CYP2J2 (Homo sapiens) (protein)
chain: MLAAMGSLAAALWAVVHPRTLLLGTVAFLLAADFLKRRRPKNYPPGPWRLPFLGNFFLVDFEQSHLEVQLFVKKYGNLFSLELGDISAVLITGLPLIKEALIHMDQNFGNRPVTPMREHIFKKNGLIMSSGQAWKEQRRFTLTALRNFGLGKKSLEERIQEEAQHLTEAIKEENGQPFDPHFKINNAVSNIICSITFGERFEYQDSWFQQLLKLLDEVTYLEASKTCQLYNVFPWIMKFLPGPHQTLFSNWKKLKLFVSHMIDKHRKDWNPAETRDFIDAYLKEMSKHTGNPTSSFHEENLICSTLDLFFAGTETTSTTLRWALLYMALYPEIQEKVQAEIDRVIGQGQQPSTAARESMPYTNAVIHEVQRMGNIIPLNVPREVTVDTTLAGYHLPKGTMILTNLTALHRDPTEWATPDTFNPDHFLENGQFKKREAFMPFSIGKRACLGEQLARTELFIFFTSLMQKFTFRPPNNEKLSLKFRMGITISPVSHRLCAVPQV

Legend:
[1] = Time‐dependent metabolism of STS‐135 in genotyped HLMs CYP3A5*1/*1; type: in vitro ADME; conditions: human, genotyped CYP3A5*1/*1 human liver microsomes, pH 7.4
Summary of the method: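 CYP3A5-genotyped human liver microsomes (*1/*1 or *3/*3) incubated with test compound in 0.1 mol/L KPO₄, pH 7.4, with NADPH-regenerating system at 37°C. Sampled at 0, 10, 20, 30, 45, 60, 90 and 120 min, ethanol-stopped, centrifuged and analysed by UPLC-UV (300 nm) for parent depletion. Half-life determined directly by linear regression; triplicate reactions.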

recombinant CYP2J2 = molecular target: T1, recombinant CYP2J2 (Homo sapiens, UniProt P51589)
T1 sequence (P51589 1-502): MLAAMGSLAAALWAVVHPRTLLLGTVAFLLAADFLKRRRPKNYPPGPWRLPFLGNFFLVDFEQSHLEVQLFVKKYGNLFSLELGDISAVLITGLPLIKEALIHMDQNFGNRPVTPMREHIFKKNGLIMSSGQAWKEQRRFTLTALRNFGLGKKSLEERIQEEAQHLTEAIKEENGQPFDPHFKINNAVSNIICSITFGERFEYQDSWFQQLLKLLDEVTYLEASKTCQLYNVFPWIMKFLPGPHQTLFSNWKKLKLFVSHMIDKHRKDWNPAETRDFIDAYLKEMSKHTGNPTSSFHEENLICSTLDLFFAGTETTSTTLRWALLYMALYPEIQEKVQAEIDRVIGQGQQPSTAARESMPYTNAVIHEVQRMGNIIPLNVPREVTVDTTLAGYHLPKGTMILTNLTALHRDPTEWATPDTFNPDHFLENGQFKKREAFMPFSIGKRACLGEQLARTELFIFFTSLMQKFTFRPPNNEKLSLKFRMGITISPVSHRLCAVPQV

[2] = test system: human brain microsomes (HBMs); test: Screening of STS‐135 oxidative metabolism with HBMs; type: in vitro ADME; conditions: STS‐135 50 µmol/L
Summary of the method: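 Pooled 50-donor human brain microsomes with test compound (50 µmol/L, 2% DMSO) in 0.1 mol/L KPO₄, pH 7.4. Stopped with equal-volume ethanol, centrifuged; UPLC-UV at 300 nm for M21/M25. No-substrate, no-protein and no-NADPH controls; triplicate; nmol/mg protein/min.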

CB1 receptor = conditions: cited from earlier work
human hepatocytes = conditions: oxidation, hydrolysis, and glucuronidation; cited from earlier work
CB2 receptor = conditions: cited from earlier work
not read = substrate: O=C(NC12CC3CC(CC(C3)C1)C2)c1cn(CCCCCF)c2ccccc12; test: not read; conditions: 37.0 °C

| Molecule | half-life [1] | K m, production of M25 (Figure 6 legend) (recombinant CYP2J2) | Specific activity, formation of M21 [2] | Specific activity, formation of M25 [2] | Agonist activity at CB1 receptor (CB1 receptor) | Number of metabolites formed (human hepatocytes) | Agonist activity at CB2 receptor (CB2 receptor) | Km (not read) | Vmax (not read) |
| --- | --- | --- | --- | --- | --- | --- | --- | --- | --- |
| O=C(NC12CC3CC(CC(C3)C1)C2)c1cn(CCCCCF)c2ccccc12 [STS‐135, N‐(adamantan‐1‐yl)‐1‐(5‐fluoropentyl)‐1H‐indole‐3‐carboxamide] | 21.1 min | 11.2389 ± 1.733 | no detectable metabolites | no detectable metabolites | potent agonist | 29 metabolites | potent agonist |  |  |
| B1 |  |  |  |  |  |  |  | 11.2 ± 1.7 µM | 17.2 ± 0.5 pmol/min/mg protein |
